# In ChEMBL document CHEMBL4627410, “Discovery of an Orally Active Small-Molecule Tumor Necrosis Factor-α Inhibitor” (J Med Chem, 2020):
# The source made the active and inactive calls. No cut-off for these calls is given here.
# Key:
# Mus musculus [1] = experiment: Antiinflammatory activity in Balb/c mouse assessed as inhibition of LPS-induced IL1-beta production at 25 to 50 mg/kg, po pre-treated 90 mins before LPS injection and measured after 4 hrs by sandwich ELISA; format: functional, organism-based
# In short: (§1)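 Male Balb/c mice, 7–8 weeks old, randomized into control, LPS and two dose groups. Oral dosing 90 min before LPS (1.5 mg/kg, i.p.). Serum taken from clotted blood 4 h after LPS and stored at -80 °C. IL-1β and IL-6 measured by sandwich ELISA. At least six mice per group, each sample run in duplicate.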
# Tumor necrosis factor [2] = biological target: T1, Tumor necrosis factor (Homo sapiens, UniProt P01375); experiment: Binding affinity to recombinant TNFalpha (unknown origin) expressed in Escherichia coli BL21 (DE3) incubated for 10 mins by MST assay
# Tumor necrosis factor [3] = biological target: T1, Tumor necrosis factor; experiment: Binding affinity to recombinant TNFalpha (unknown origin) expressed in Escherichia coli BL21 (DE3) assessed as increase in Kd for TNF-alpha-TNFR1 binding at 10 uM pe-incubated for 15 mins before TNFR1 addition and measured after 15 mins by MST assay relative to control
# In short: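 TNF-α (C-terminal His6, from E. coli BL21(DE3), purified by Ni-agarose, thrombin digest, anion exchange and size exclusion) at various concentrations was preincubated with 10 µM compound for 15 min at room temperature. The mix was added to an equal volume of RED-labelled TNFR1 in 20 mM HEPES pH 7.5, 0.05% Tween-20. MST was read at 22 °C (100% LED, 20% MST power) and KD was fitted.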
# Tumor necrosis factor [4] = biological target: T1, Tumor necrosis factor; experiment: Binding affinity to recombinant TNFalpha (unknown origin) expressed in Escherichia coli BL21 (DE3) assessed as inhibition of TNFR1 binding to immobilized TNF-alpha pre-incubated with TNFR1 for 20 mins followed by TNFalpha addition and measured after 120 mins by ELISA
# Tumor necrosis factor [5] = biological target: T1, Tumor necrosis factor; experiment: Binding affinity to recombinant TNFalpha (unknown origin) expressed in Escherichia coli BL21 (DE3) assessed as protection of TNF-alpha from protease mediated digestion at 2.5 to 20 uM
# In short: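 DARTS assay on TNF-α (His6-tagged, expressed in E. coli BL21(DE3) and purified by Ni-affinity, anion exchange and size exclusion). Protein was treated with compound, then digested with pronase for 30 min. Remaining TNF-α was read out.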
# Tumor necrosis factor [6] = biological target: T1, Tumor necrosis factor; experiment: Binding affinity to recombinant TNFalpha (unknown origin) expressed in Escherichia coli BL21 (DE3) assessed as increase in TNF-alpha thermal stability by measuring tolerated temperature (reference value: 90 degC)
# [7] = biological target: T2, Tumor necrosis factor (Mus musculus) (UniProt P06804); experiment: (§2) Inhibition of TNF-alpha in mouse RAW264.7 cells assessed as inhibition of LPS-induced IKBalpha phosphorylation at 5 to 20 uM pre-incubated for 12 hrs before LPS stimulation for 2 hrs by Western blot analysis; format: cell-based
# T2 sequence (whole entry): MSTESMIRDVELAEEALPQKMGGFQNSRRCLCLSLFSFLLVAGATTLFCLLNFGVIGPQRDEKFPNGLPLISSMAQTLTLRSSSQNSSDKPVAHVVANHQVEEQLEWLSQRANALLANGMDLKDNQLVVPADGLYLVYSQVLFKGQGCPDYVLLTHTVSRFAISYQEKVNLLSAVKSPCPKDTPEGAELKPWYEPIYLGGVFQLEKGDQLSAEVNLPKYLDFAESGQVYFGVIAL
# In short: (§3)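 RAW264.7 cells (5×10^4 cells/mL) cultured overnight. Compound at 5, 10 or 20 µM for 12 h, then LPS 1 µg/mL for 2 h. Lysed in RIPA, protein equalized by BCA, run on 12% SDS-PAGE. Immunoblotted for IκBα and p-IκBα, ECL detection.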
# [8] = biological target: T2, Tumor necrosis factor (Mus musculus); experiment: as §2; format: cell-based; in short: as §3; remark: listed apart in the source
# [9] = biological target: T2, Tumor necrosis factor (Mus musculus); experiment: Inhibition of TNF-alpha in mouse RAW264.7 cells assessed as inhibition of NFkappB/p65 nuclear translocation at 5 to 20 uM by DAPI staining based microscopy; format: cell-based
# In short: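 RAW264.7 cells grown to 50–70% confluence in glass chambers. Pretreated 12 h with DMSO or compound, then TNF-α 10 ng/mL for 2 h. Fixed in 4% paraformaldehyde, permeabilized with 0.25% Triton X-100, blocked with BSA. Stained with anti-p65 (1:1000, 4 °C overnight), fluorescent secondary (1:500) and DAPI nuclear stain. Imaged by fluorescence microscopy.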
# [10] = Toxicity in mouse RAW264.7 cells at 5 to 20 uM; format: cell-based
# Mus musculus [11] = experiment: Antiinflammatory activity in Balb/c mouse assessed as inhibition of LPS-induced IL6 production at 25 to 50 mg/kg, po pre-treated 90 mins before LPS injection and measured after 4 hrs by sandwich ELISA; format: functional, organism-based; in short: as §1
# Mus musculus [12] = experiment: Antiinflammatory activity in Balb/c mouse model of endotoxemia assessed as increase in mouse survival at 25 mg/kg, ig pre-treated 2 hrs before LPS injection and measured 12 to 96 hrs post LPS challenge; format: functional, organism-based
# In short: (§4)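 Endotoxemia induced with LPS 15 mg/kg i.p., n=10 per group; controls received saline i.p. Gavage dose given 2 h before LPS, then again at 12, 24, 48, 72 and 96 h. Survival followed daily for up to 2 weeks. Liver and lung fixed in 10% formalin and sections stained with H&E. Means ± SD.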
# Mus musculus [13] = experiment: Antiinflammatory activity in Balb/c mouse model of endotoxemia assessed as reduction in lung damage at 25 mg/kg, ig pre-treated 2 hrs before LPS injection and measured 12 to 96 hrs post LPS challenge by H and E staining based histopathological analysis; format: functional, organism-based; in short: as §4
# Mus musculus [14] = experiment: Antiinflammatory activity in Balb/c mouse model of endotoxemia assessed as reduction in liver damage at 25 mg/kg, ig pre-treated 2 hrs before LPS injection and measured 12 to 96 hrs post LPS challenge by H and E staining based histopathological analysis; format: functional, organism-based; in short: as §4
# Mus musculus [15] = experiment: Antiinflammatory activity in Balb/c mouse model of endotoxemia assessed as reduction in emergence of hemorrhagic necrosis at 25 mg/kg, ig pre-treated 2 hrs before LPS injection and measured 12 to 96 hrs post LPS challenge by H and E staining based histopathological analysis; format: functional, organism-based; in short: as §4
# Mus musculus [16] = experiment: Antiinflammatory activity in Balb/c mouse model of collagen-induced arthritis assessed as reduction in arthritic score at 25 to 50 mg/kg, ig for 2 weeks; format: functional, organism-based
# In short: (§5)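 Balb/c mice immunized intradermally at the tail base with bovine type II collagen emulsified 1:1 in complete Freund's adjuvant (1 mg/mL, 0.1 mL), with the same boost on day 14. Gavage dosing for 2 weeks; prednisone 5 mg/kg i.g. as reference. Non-immunized normal group included, n=10 per group. Outcomes: four-paw arthritis score, blinded, maximum 16. Spleen index = spleen weight/body weight. Serum cytokines by ELISA. Right hind limb fixed in 4% paraformaldehyde, decalcified 30 days in 12.5% EDTA pH 7.0, 6–8 μm H&E sections graded blindly 0–3.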
# Mus musculus [17] = experiment: Antiinflammatory activity in Balb/c mouse model of collagen-induced arthritis assessed as reduction in spleen index at 25 to 50 mg/kg, ig for 2 weeks; format: functional, organism-based; in short: as §5
# Mus musculus [18] = experiment: Antiinflammatory activity in Balb/c mouse model of collagen-induced arthritis assessed as reduction in serum IFNgamma level at 25 to 50 mg/kg, ig for 2 weeks by ELISA; format: functional, organism-based; in short: as §5
# Mus musculus [19] = experiment: Antiinflammatory activity in Balb/c mouse model of collagen-induced arthritis assessed as reduction in serum IL-1beta level at 25 to 50 mg/kg, ig for 2 weeks by ELISA; format: functional, organism-based; in short: as §5
# Mus musculus [20] = experiment: Antiinflammatory activity in Balb/c mouse model of collagen-induced arthritis assessed as reduction in serum IL6 level at 25 to 50 mg/kg, ig for 2 weeks by ELISA; format: functional, organism-based; in short: as §5
# Mus musculus [21] = experiment: Antiinflammatory activity in Balb/c mouse model of collagen-induced arthritis assessed as increase in serum IL10 level at 25 to 50 mg/kg, ig for 2 weeks by ELISA; format: functional, organism-based; in short: as §5
# Mus musculus [22] = experiment: Antiinflammatory activity in Balb/c mouse model of collagen-induced arthritis assessed as reduction in degree of cartilage and bone destruction and inflammation at 25 to 50 mg/kg, ig for 2 weeks by H and E staining based histopathological analysis; format: functional, organism-based; in short: as §5
# Mus musculus [23] = experiment: Antiinflammatory activity in Balb/c mouse model of Imiquimod-induced psoriasis-like skin lesions assessed as inhibition of inflammation at 25 to 50 mg/kg, ig; format: functional, organism-based
# In short: (§6)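 Back skin shaved (5 cm × 4 cm) under isoflurane. Two days later, 5% imiquimod cream applied topically for 6 consecutive days; controls received base cream. Dosing by gavage, with prednisone 5 mg/kg as reference, n=10 per group. Erythema and scaling scored daily and blinded, 0–4. On day 7: spleen index, serum IL-1β and IL-6 by ELISA, and 3 µm H&E back-skin sections. Means ± SD.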
# Mus musculus [24] = experiment: Antiinflammatory activity in Balb/c mouse model of Imiquimod-induced psoriasis-like skin lesions assessed as decrease in adjusted scale scores consisting of erythema, epidermal acanthosis, and lesions thickness at 25 to 50 mg/kg, ig; format: functional, organism-based; in short: as §6
# Mus musculus [25] = experiment: Antiinflammatory activity in Balb/c mouse model of Imiquimod-induced psoriasis-like skin lesions assessed as reduction of spleen index at 25 to 50 mg/kg, ig; format: functional, organism-based; in short: as §6
# Mus musculus [26] = experiment: Antiinflammatory activity in Balb/c mouse model of Imiquimod-induced psoriasis-like skin lesions assessed as reduction of serum IL-1beta level at 25 to 50 mg/kg, ig by ELISA; format: functional, organism-based; in short: as §6
# Mus musculus [27] = experiment: Antiinflammatory activity in Balb/c mouse model of Imiquimod-induced psoriasis-like skin lesions assessed as reduction of serum IL6 level at 25 to 50 mg/kg, ig after 7 days by ELISA; format: functional, organism-based; in short: as §6
# Mus musculus [28] = experiment: Antiinflammatory activity in Balb/c mouse model of Imiquimod-induced psoriasis-like skin lesions assessed as reduction of histopathological changes at 25 to 50 mg/kg, ig by H and E staining based histopathological analysis; format: functional, organism-based; in short: as §6
# Mus musculus [29] = experiment: Antiinflammatory activity in Balb/c mouse model of collagen-induced arthritis assessed as reduction in degree of cartilage and bone destruction and inflammation at 5 mg/kg, ig for 2 weeks by H and E staining based histopathological analysis; format: functional, organism-based; in short: as §5
# Mus musculus [30] = experiment: Antiinflammatory activity in Balb/c mouse model of Imiquimod-induced psoriasis-like skin lesions assessed as reduction of serum IL-1beta level at 5 mg/kg, ig by ELISA; format: functional, organism-based; in short: as §6
# Mus musculus [31] = experiment: Antiinflammatory activity in Balb/c mouse model of Imiquimod-induced psoriasis-like skin lesions assessed as reduction of serum IL6 level at 5 mg/kg, ig by ELISA; format: functional, organism-based; in short: as §6
# T1 sequence (P01375 whole entry): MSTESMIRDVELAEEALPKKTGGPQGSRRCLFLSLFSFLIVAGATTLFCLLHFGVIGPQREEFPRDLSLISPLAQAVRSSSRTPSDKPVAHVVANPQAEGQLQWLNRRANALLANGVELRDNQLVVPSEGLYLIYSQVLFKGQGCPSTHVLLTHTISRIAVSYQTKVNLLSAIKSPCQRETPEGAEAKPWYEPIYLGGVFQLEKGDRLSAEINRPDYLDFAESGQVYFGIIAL
structure (smiles),measurement,setting,value
O=C1C[C@H](Nc2ncnc3[nH]cnc23)CN1Cc1ccccc1,inhibition,Mus musculus [1],Active
same,Kd,Tumor necrosis factor [2]; read-out: Kd,82.1 µM
same,fold change (FC),Tumor necrosis factor [3],18
same,IC50,Tumor necrosis factor [4],0.109 µM
same,Activity,Tumor necrosis factor [5],Dose-dependent effect
same,T,Tumor necrosis factor [6],94 °C
same,inhibition,[7],Dose-dependent effect
same,inhibition,[8],Active
same,inhibition,[9],Active
same,IC50,[10],> 100 µM
same,inhibition,Mus musculus [11],Active
same,Activity,Mus musculus [12],Active
same,Activity,Mus musculus [13],Active
same,Activity,Mus musculus [14],Active
same,Activity,Mus musculus [15],Active
same,Activity,Mus musculus [16],Active
same,Activity,Mus musculus [17],Active
same,Activity,Mus musculus [18],Dose-dependent effect
same,Activity,Mus musculus [19],Dose-dependent effect
same,Activity,Mus musculus [20],Dose-dependent effect
same,Activity,Mus musculus [21],Dose-dependent effect
same,Activity,Mus musculus [22],Active
same,Activity,Mus musculus [23],Active
same,Activity,Mus musculus [24],Active
same,Activity,Mus musculus [25],Active
same,Activity,Mus musculus [26],Dose-dependent effect
same,Activity,Mus musculus [27],Dose-dependent effect
same,Activity,Mus musculus [28],Active
O=c1c([C@H]2NCCc3c2[nH]c2ccccc32)c(O)[nH]c(=S)n1Cc1ccc(F)cc1,Kd,Tumor necrosis factor [2],Not Active
O=C(CCc1ccccc1)[C@H]1Cc2[nH]cnc2CN1C(=O)c1cccs1,Kd,Tumor necrosis factor [2],Not Active
C[C@]12C=CC(=O)C=C1CC[C@@H]1[C@@H]2C(=O)C[C@@]2(C)[C@H]1CC[C@]2(O)C(=O)CO,Activity,Mus musculus [29],Active
same,Activity,Mus musculus [30],Active
same,Activity,Mus musculus [31],Active
CC1CCc2c([nH]c3ccccc23)[C@H]1c1c(O)nc2n(c1=O)CCS2 (some centres not stated),Kd,Tumor necrosis factor [2],Not Active
O=c1c([C@H]2NCCc3c2[nH]c2ccccc32)c(O)[nH]c(=S)n1-c1ccc2ccccc2c1,Kd,Tumor necrosis factor [2],Not Active
Cn1c(SCC(=O)N2CC(=O)Nc3cc(C(F)(F)F)ccc32)nnc1-c1ccccc1Cl,Kd,Tumor necrosis factor [2],Not Active
Cc1cc(C)cc(-n2c(O)c([C@H]3NCCc4c3[nH]c3ccccc43)c(O)nc2=S)c1,Kd,Tumor necrosis factor [2],Not Active
